ChEMBL document CHEMBL3994579, “Synthesis and antibacterial activity of novel 3-O-descladinosylazithromycin derivatives” (2017)
Converted amounts (≈) assume the structure as drawn.

Tests used:
Assay type in all cases: functional
[1] = tested on: Staphylococcus aureus; assay: Antibacterial activity against erythromycin-susceptible Staphylococcus aureus ATCC 25923 by broth microdilution method
How it was run: (§1)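 MICs were determined in vitro by broth microdilution following the NCCL-recommended method. Azithromycin and clarithromycin were run alongside as reference antibiotics on the same strain panel.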

[2] = tested on: Escherichia coli; assay: Antibacterial activity against penicillin-susceptible Escherichia coli ATCC 25922 by broth microdilution method; how it was run: as §1
[3] = tested on: Streptococcus pyogenes; assay: Antibacterial activity against erythromycin-susceptible Streptococcus pyogenes clinical isolate by broth microdilution method; how it was run: as §1
[4] = tested on: Pseudomonas aeruginosa; assay: Antibacterial activity against penicillin-susceptible Pseudomonas aeruginosa ATCC 27853 by broth microdilution method; how it was run: as §1
[5] = tested on: Bacillus subtilis; assay: Antibacterial activity against erythromycin/penicillin-susceptible Bacillus subtilis ATCC 9372 by broth microdilution method; how it was run: as §1
[6] = tested on: Staphylococcus epidermidis; assay: Antibacterial activity against penicillin-resistant Staphylococcus epidermidis clinical isolate by broth microdilution method
How it was run: (§2)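 Broth microdilution per NCCL recommendation, read as minimal inhibitory concentration, run alongside azithromycin and clarithromycin references. Strains: S. pneumoniae B1 (erythromycin-resistant, ermB), A22072 (erythromycin-resistant, mefA), AB11 (erythromycin-resistant, erm and mef); S. aureus ATCC29213 ([…]); S. epidermidis clinical isolate (penicillin-resistant, not characterized).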

[7] = tested on: Staphylococcus aureus; assay: Antibacterial activity against […] Staphylococcus aureus ATCC 29213 by broth microdilution method; how it was run: as §2
[8] = tested on: Streptococcus pneumoniae; assay: Antibacterial activity against erythromycin-resistant Streptococcus pneumoniae B1 expressing ermB gene by broth microdilution method; how it was run: as §2
[9] = tested on: Streptococcus pneumoniae; assay: Antibacterial activity against erythromycin-resistant Streptococcus pneumoniae A22072 expressing mefA gene by broth microdilution method; how it was run: as §2
[10] = tested on: Streptococcus pneumoniae; assay: Antibacterial activity against erythromycin-resistant Streptococcus pneumoniae AB11 expressing ermB/mefA genes by broth microdilution method; how it was run: as §2
[11] = tested on: Streptococcus pyogenes; assay: Antibacterial activity against erythromycin-resistant Streptococcus pyogenes R1 clinical isolate by broth microdilution method

Compound	MIC [1] [µg/mL]	MIC [2] [µg/mL]	MIC [3] [µg/mL]	MIC [4] [µg/mL]	MIC [5] [µg/mL]	MIC [6] [µg/mL]	MIC [7] [µg/mL]	MIC [8] [µg/mL]	MIC [9] [µg/mL]	MIC [10] [µg/mL]	MIC [11] [µg/mL]
CC[C@H]1OC(=O)[C@H](C)[C@@H](OC(=O)Nc2ccc(F)cc2)[C@H](C)[C@@H](O[C@@H]2O[C@H](C)C[C@H](N(C)C)[C@H]2O)[C@](C)(O)C[C@@H](C)CN(C)[C@H](C)[C@H]2OC(=O)O[C@@]21C	32 (≈ 42.4 µM)	128 (≈ 170 µM)	0.25 (≈ 0.332 µM)	128 (≈ 170 µM)	16 (≈ 21.2 µM)	64 (≈ 84.9 µM)	64 (≈ 84.9 µM)	32 (≈ 42.4 µM)	2 (≈ 2.65 µM)	8 (≈ 10.6 µM)	64 (≈ 84.9 µM)
CC[C@H]1OC(=O)[C@H](C)[C@@H](OC(=O)Nc2ccccc2)[C@H](C)[C@@H](O[C@@H]2O[C@H](C)C[C@H](N(C)C)[C@H]2O)[C@](C)(O)C[C@@H](C)CN(C)[C@H](C)[C@@H](OC(=O)NCc2ccc(C)cc2)[C@]1(C)O	32 (≈ 37.3 µM)	128 (≈ 149 µM)	4 (≈ 4.67 µM)	128 (≈ 149 µM)	32 (≈ 37.3 µM)	16 (≈ 18.7 µM)	128 (≈ 149 µM)	64 (≈ 74.7 µM)	16 (≈ 18.7 µM)	64 (≈ 74.7 µM)	64 (≈ 74.7 µM)
CC[C@H]1OC(=O)[C@H](C)[C@@H](OC(=O)Nc2cccc(C)c2)[C@H](C)[C@@H](O[C@@H]2O[C@H](C)C[C@H](N(C)C)[C@H]2O)[C@](C)(O)C[C@@H](C)CN(C)[C@H](C)[C@@H](OC(=O)NCc2ccc(C)cc2)[C@]1(C)O	8 (≈ 9.18 µM)	64 (≈ 73.5 µM)	4 (≈ 4.59 µM)	64 (≈ 73.5 µM)	8 (≈ 9.18 µM)	4 (≈ 4.59 µM)	128 (≈ 147 µM)	64 (≈ 73.5 µM)	32 (≈ 36.7 µM)	16 (≈ 18.4 µM)	32 (≈ 36.7 µM)
CC[C@H]1OC(=O)[C@H](C)[C@@H](OC(=O)Nc2cccc(C(F)(F)F)c2)[C@H](C)[C@@H](O[C@@H]2O[C@H](C)C[C@H](N(C)C)[C@H]2O)[C@](C)(O)C[C@@H](C)CN(C)[C@H](C)[C@H]2OC(=O)O[C@@]21C	16 (≈ 19.9 µM)	128 (≈ 159 µM)	1 (≈ 1.24 µM)	128 (≈ 159 µM)	64 (≈ 79.6 µM)	0.5 (≈ 0.622 µM)	128 (≈ 159 µM)	32 (≈ 39.8 µM)	8 (≈ 9.95 µM)	8 (≈ 9.95 µM)	64 (≈ 79.6 µM)
CC[C@H]1OC(=O)[C@H](C)[C@@H](OC(=O)Nc2cccc(Cl)c2)[C@H](C)[C@@H](O[C@@H]2O[C@H](C)C[C@H](N(C)C)[C@H]2O)[C@](C)(O)C[C@@H](C)CN(C)[C@H](C)[C@H]2OC(=O)O[C@@]21C	8 (≈ 10.4 µM)	128 (≈ 166 µM)	0.25 (≈ 0.325 µM)	128 (≈ 166 µM)	16 (≈ 20.8 µM)	0.5 (≈ 0.649 µM)	64 (≈ 83.1 µM)	32 (≈ 41.5 µM)	1 (≈ 1.3 µM)	4 (≈ 5.19 µM)	32 (≈ 41.5 µM)
CC[C@H]1OC(=O)[C@H](C)[C@@H](O)[C@H](C)[C@@H](O[C@@H]2O[C@H](C)C[C@H](N(C)C)[C@H]2OC(=O)n2ccnc2)[C@](C)(O)C[C@@H](C)CN(C)[C@H](C)[C@H]2OC(=O)O[C@@]21C	64 (≈ 90 µM)	64 (≈ 90 µM)	8 (≈ 11.3 µM)	64 (≈ 90 µM)	128 (≈ 180 µM)	32 (≈ 45 µM)	128 (≈ 180 µM)	256 (≈ 360 µM)	128 (≈ 180 µM)	32 (≈ 45 µM)	256 (≈ 360 µM)
CC[C@H]1OC(=O)[C@H](C)[C@@H](OC(=O)Nc2cccc(F)c2)[C@H](C)[C@@H](O[C@@H]2O[C@H](C)C[C@H](N(C)C)[C@H]2O)[C@](C)(O)C[C@@H](C)CN(C)[C@H](C)[C@H]2OC(=O)O[C@@]21C	32 (≈ 42.4 µM)	128 (≈ 170 µM)	2 (≈ 2.65 µM)	128 (≈ 170 µM)	128 (≈ 170 µM)	64 (≈ 84.9 µM)	128 (≈ 170 µM)	64 (≈ 84.9 µM)	16 (≈ 21.2 µM)	32 (≈ 42.4 µM)	128 (≈ 170 µM)
CC[C@H]1OC(=O)[C@H](C)[C@@H](OC(=O)N(C)c2ccccc2)[C@H](C)[C@@H](O[C@@H]2O[C@H](C)C[C@H](N(C)C)[C@H]2O)[C@](C)(O)C[C@@H](C)CN(C)[C@H](C)[C@H]2OC(=O)O[C@@]21C	4 (≈ 5.33 µM)	64 (≈ 85.3 µM)	0.125 (≈ 0.167 µM)	64 (≈ 85.3 µM)	4 (≈ 5.33 µM)	8 (≈ 10.7 µM)	64 (≈ 85.3 µM)	64 (≈ 85.3 µM)	2 (≈ 2.67 µM)	4 (≈ 5.33 µM)	64 (≈ 85.3 µM)
CC[C@H]1OC(=O)[C@H](C)[C@@H](OC(=O)Nc2ccc(C(F)(F)F)cc2)[C@H](C)[C@@H](O[C@@H]2O[C@H](C)C[C@H](N(C)C)[C@H]2O)[C@](C)(O)C[C@@H](C)CN(C)[C@H](C)[C@H]2OC(=O)O[C@@]21C	16 (≈ 19.9 µM)	128 (≈ 159 µM)	1 (≈ 1.24 µM)	128 (≈ 159 µM)	32 (≈ 39.8 µM)	0.25 (≈ 0.311 µM)	128 (≈ 159 µM)	32 (≈ 39.8 µM)	4 (≈ 4.98 µM)	4 (≈ 4.98 µM)	64 (≈ 79.6 µM)
CC[C@H]1OC(=O)[C@H](C)[C@@H](OC(=O)Nc2cccc(OC)c2)[C@H](C)[C@@H](O[C@@H]2O[C@H](C)C[C@H](N(C)C)[C@H]2O)[C@](C)(O)C[C@@H](C)CN(C)[C@H](C)[C@H]2OC(=O)O[C@@]21C	16 (≈ 20.9 µM)	64 (≈ 83.6 µM)	2 (≈ 2.61 µM)	64 (≈ 83.6 µM)	16 (≈ 20.9 µM)	32 (≈ 41.8 µM)	64 (≈ 83.6 µM)	64 (≈ 83.6 µM)	16 (≈ 20.9 µM)	16 (≈ 20.9 µM)	64 (≈ 83.6 µM)
CC[C@H]1OC(=O)[C@H](C)[C@@H](OC(=O)Nc2ccccc2)[C@H](C)[C@@H](O[C@@H]2O[C@H](C)C[C@H](N(C)C)[C@H]2O)[C@](C)(O)C[C@@H](C)CN(C)[C@H](C)[C@@H](OC(=O)NCc2ccccc2)[C@]1(C)O	32 (≈ 38 µM)	64 (≈ 75.9 µM)	2 (≈ 2.37 µM)	64 (≈ 75.9 µM)	8 (≈ 9.49 µM)	32 (≈ 38 µM)	128 (≈ 152 µM)	128 (≈ 152 µM)	16 (≈ 19 µM)	2 (≈ 2.37 µM)	64 (≈ 75.9 µM)
CC[C@H]1OC(=O)[C@H](C)[C@@H](OC(=O)Nc2cccc(C)c2)[C@H](C)[C@@H](O[C@@H]2O[C@H](C)C[C@H](N(C)C)[C@H]2O)[C@](C)(O)C[C@@H](C)CN(C)[C@H](C)[C@@H](OC(=O)NCc2ccc(OC)cc2)[C@]1(C)O	16 (≈ 18 µM)	128 (≈ 144 µM)	1 (≈ 1.13 µM)	128 (≈ 144 µM)	16 (≈ 18 µM)	32 (≈ 36.1 µM)	128 (≈ 144 µM)	128 (≈ 144 µM)	8 (≈ 9.02 µM)	16 (≈ 18 µM)	128 (≈ 144 µM)
CC[C@H]1OC(=O)[C@H](C)[C@@H](OC(=O)Nc2ccccc2Cl)[C@H](C)[C@@H](O[C@@H]2O[C@H](C)C[C@H](N(C)C)[C@H]2O)[C@](C)(O)C[C@@H](C)CN(C)[C@H](C)[C@H]2OC(=O)O[C@@]21C	8 (≈ 10.4 µM)	128 (≈ 166 µM)	0.125 (≈ 0.162 µM)	128 (≈ 166 µM)	8 (≈ 10.4 µM)	64 (≈ 83.1 µM)	64 (≈ 83.1 µM)	64 (≈ 83.1 µM)	1 (≈ 1.3 µM)	4 (≈ 5.19 µM)	128 (≈ 166 µM)
CC[C@H]1OC(=O)[C@H](C)[C@@H](OC(=O)Nc2ccccc2F)[C@H](C)[C@@H](O[C@@H]2O[C@H](C)C[C@H](N(C)C)[C@H]2O)[C@](C)(O)C[C@@H](C)CN(C)[C@H](C)[C@H]2OC(=O)O[C@@]21C	8 (≈ 10.6 µM)	64 (≈ 84.9 µM)	0.5 (≈ 0.663 µM)	64 (≈ 84.9 µM)	32 (≈ 42.4 µM)	4 (≈ 5.31 µM)	64 (≈ 84.9 µM)	64 (≈ 84.9 µM)	16 (≈ 21.2 µM)	16 (≈ 21.2 µM)	64 (≈ 84.9 µM)
